Test results: ChEMBL document CHEMBL1150072, “Two new bioactive monotetrahydrofuran Annonaceous acetogenins from the bark of Xylopia aromatica” (J Nat Prod, 1994)
≈ marks a conversion by molar mass, not a printed value.

Experiments:
[1] = system: HT-29; assay: Cytotoxicity against human HT-29 cells after 7 days by MTT assay; type: functional; conditions: HT-29, 168 h, read-out: ED50 (the source's name)
Summary of the method: (§1)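 Seven-day MTT assay of each compound against the human solid tumour lines A-549 (lung carcinoma), MCF-7 (breast carcinoma) and HT-29 (colon adenocarcinoma), run at a cell culture core laboratory. Adriamycin served as the positive control. Values from separate runs of the cell culture assay were reported apart.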

[2] = system: MCF7; assay: Cytotoxicity against human MCF7 cells after 7 days by MTT assay; type: functional; conditions: MCF7, 168 h, read-out: ED50 (the source's name); summary of the method: as §1
[3] = system: A549; assay: Cytotoxicity against human A549 cells after 7 days by MTT assay; type: functional; conditions: A549, 168 h, read-out: ED50 (the source's name); summary of the method: as §1
[4] = Toxicity in brine shrimp; type: organism-based; conditions: artemia, in vivo

SMILES	EC50 [1]	EC50 [2]	EC50 [3]	LC50 [4]
CCCCCCCCCC/C=C\CC[C@@H](O)[C@H]1CC[C@H]([C@H](O)CCCCCCC(O)CCC[C@@H](O)CC2=C[C@H](C)OC2=O)O1 (stereo not given in full) [XYLOPIEN]	7.26 ng/mL (≈ 0.0117 µM)	7.11 ng/mL (≈ 0.0114 µM)	3.64 ng/mL (≈ 0.00584 µM)	871 ng/mL (≈ 1.4 µM)
CCCCCCCCCC/C=C\CC[C@@H](O)[C@H]1CC[C@H]([C@H](O)CCCCC(O)CCCCC[C@@H](O)CC2=C[C@H](C)OC2=O)O1 (stereo not given in full) [XYLOMATENIN]	< 1 ng/mL	631 ng/mL (≈ 1.01 µM)	< 1 ng/mL	770 ng/mL (≈ 1.24 µM)
COc1cccc2c1C(=O)c1c(O)c3c(c(O)c1C2=O)C[C@@](O)(C(=O)CO)C[C@@H]3O[C@H]1C[C@H](N)[C@H](O)[C@H](C)O1 [DOXORUBICIN]	2.7 ng/mL (≈ 0.00497 µM)	–	1.1 ng/mL (≈ 0.00202 µM)	–
